This is an account of results in ChEMBL document CHEMBL4196148, “Antibacterial Prenylated Isoflavonoids from the Stems of Millettia extensa” (2018).

In brackets after ≈: the same amount, converted by molar mass. Activity calls are given as the source filed them. No cut-off for these calls is given here.

The test system of assay [1] is Bacillus subtilis. Put plainly: Antibacterial activity against Bacillus subtilis TISTR 008 by 2-fold serial dilution method. The assay is classed as functional, Bacillus spizizenii. In a few lines:
(§1)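 MICs determined following Clinical and Laboratory Standards Institute recommendations, reported in μg/mL.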

For assay [2], the system named is Staphylococcus aureus. Kind of assay: Antibacterial activity against Staphylococcus aureus TISTR 1466 by 2-fold serial dilution method. The assay is classed as functional. In a few lines: as §1
Assay [3] relates to Staphylococcus epidermidis. Kind of assay: Antibacterial activity against Staphylococcus epidermidis ATCC 12228 by 2-fold serial dilution method. In kind it is functional. In short, it runs like this:
as §1

In another assay the test system is Salmonella typhimurium. Put plainly: Antibacterial activity against Salmonella typhimurium TISTR 781 by 2-fold serial dilution method. The assay is classed as functional, Salmonella enterica subsp. enterica serovar Typhimurium. In a few lines:
as §1

The next assay deals with Pseudomonas aeruginosa. Kind of assay: Antibacterial activity against Pseudomonas aeruginosa TISTR 292 by 2-fold serial dilution method. The assay is classed as functional. In short, it runs like this: as §1
The subject of assay [4] is Staphylococcus aureus. Put plainly: Antibacterial activity against Staphylococcus aureus TISTR 1466 at >128 ug/ml by 2-fold serial dilution method. In kind it is functional, organism-based. In short, it runs like this: as §1
Assay [5] relates to Staphylococcus epidermidis. Kind of assay: Antibacterial activity against Staphylococcus epidermidis ATCC 12228 at >128 ug/ml by 2-fold serial dilution method. The assay is classed as functional, organism-based. In short, it runs like this:
as §1

The subject of assay [6] is Bacillus subtilis. Put plainly: Antibacterial activity against Bacillus subtilis TISTR 008 at >128 ug/ml by 2-fold serial dilution method. In kind it is functional, organism-based. The settings on record: Bacillus spizizenii. In short, it runs like this:
as §1

As usually defined, the MIC is the lowest concentration found to suppress growth. High values mean a need for much substance, low ones inhibition by little substance. In the case of `CC(C)=CCc1c2c(c(O)c3c(=O)c(-c4ccc(O)c(O)c4)coc13)C=CC(C)(C)O2` [AURICULASIN], the MIC against Bacillus subtilis [1] was 8 µg/mL (≈ 19 µM); with Staphylococcus aureus [2], 4 µg/mL (≈ 9.51 µM); in assay [3] it was 4 µg/mL (≈ 9.51 µM); in the assay on Salmonella typhimurium (Salmonella enterica), 128 µg/mL (≈ 304 µM); in the assay on Pseudomonas aeruginosa, 128 µg/mL (≈ 304 µM).
Turning to `CC(C)=CCOc1ccc(-c2coc3cc4c(c(O)c3c2=O)C=CC(C)(C)O4)cc1`, the MIC in the assay with Salmonella typhimurium (Salmonella enterica) and against Pseudomonas aeruginosa was 128 µg/mL (≈ 316 µM) throughout. The outcome (in the assay on Staphylococcus aureus [4]; in assay [5]; with Bacillus subtilis [6]) was inactive.
For the compound `CC(C)=CCc1c2c(c(O)c3c(=O)c(-c4ccc(O)cc4O)coc13)C=CC(C)(C)O2`, the MIC amounted to 2 µg/mL (≈ 4.76 µM) against Bacillus subtilis [1]; 2 µg/mL (≈ 4.76 µM) against Staphylococcus aureus [2]; 2 µg/mL (≈ 4.76 µM) in assay [3]; 128 µg/mL (≈ 304 µM) in the assay with Salmonella typhimurium (Salmonella enterica); 128 µg/mL (≈ 304 µM) in the assay with Pseudomonas aeruginosa.
Consider `CC(C)=CCC1=C(O)c2c(occ(-c3ccc(O)cc3O)c2=O)C(CC=C(C)C)(CC=C(C)C)C1=O`, for which the MIC came out at 2 µg/mL (≈ 4.08 µM) against Bacillus subtilis [1]; 2 µg/mL (≈ 4.08 µM) in the assay with Staphylococcus aureus [2]; 2 µg/mL (≈ 4.08 µM) in assay [3]; 128 µg/mL (≈ 261 µM) in the assay on Salmonella typhimurium (Salmonella enterica); 128 µg/mL (≈ 261 µM) against Pseudomonas aeruginosa.
Take `CC(C)=CCc1c2c(c3occ(-c4ccc(O)cc4O)c(=O)c3c1O)C=CC(C)(C)O2`: the MIC in the assay with Bacillus subtilis [1] amounted to 2 µg/mL (≈ 4.76 µM); in the assay with Staphylococcus aureus [2], 2 µg/mL (≈ 4.76 µM); in assay [3], 2 µg/mL (≈ 4.76 µM); in the assay on Salmonella typhimurium (Salmonella enterica), 128 µg/mL (≈ 304 µM); against Pseudomonas aeruginosa, 128 µg/mL (≈ 304 µM).
With `Oc1ccc2c(c1)OC[C@H]1c3cc4c(cc3O[C@@H]21)OCO4` [MAACKIAIN], the MIC with Salmonella typhimurium (Salmonella enterica) and against Pseudomonas aeruginosa was 128 µg/mL (≈ 450 µM) in each case. The outcome (with Staphylococcus aureus [4]; in assay [5]; with Bacillus subtilis [6]) was inactive.
`CN[C@H](CC(C)C)C(=O)N[C@H]1C(=O)N[C@@H](CC(N)=O)C(=O)N[C@H]2C(=O)N[C@H]3C(=O)N[C@H](C(=O)N[C@H](C(=O)O)c4cc(O)cc(O)c4-c4cc3ccc4O)[C@H](O)c3ccc(c(Cl)c3)Oc3cc2cc(c3O[C@@H]2O[C@H](CO)[C@@H](O)[C@H](O)[C@H]2O[C@H]2C[C@](C)(N)[C@H](O)[C@H](C)O2)Oc2ccc(cc2Cl)[C@H]1O` [VANCOMYCIN]: the MIC (against Bacillus subtilis [1]; against Staphylococcus aureus [2]; in assay [3]) was 0.25 µg/mL (≈ 0.173 µM) in each case.
`CC(C)=CCc1c2c(c(O)c3c(=O)c(-c4ccc(O)cc4)coc13)C=CC(C)(C)O2` [WARANGALONE]: the MIC against Bacillus subtilis [1] came out at 2 µg/mL (≈ 4.94 µM); in the assay on Staphylococcus aureus [2], 2 µg/mL (≈ 4.94 µM); in assay [3], 4 µg/mL (≈ 9.89 µM); with Salmonella typhimurium (Salmonella enterica), 128 µg/mL (≈ 316 µM); in the assay on Pseudomonas aeruginosa, 128 µg/mL (≈ 316 µM).
GENTAMICIN: the MIC in the assay on Salmonella typhimurium (Salmonella enterica subsp. enterica serovar Typhimurium) was 0.25 µg/mL; in the assay with Pseudomonas aeruginosa it was 2 µg/mL.
On to `CC(C)=CCOc1ccc(-c2coc3cc4c(c(O)c3c2=O)C=CC(C)(C)O4)c(O)c1`, for which the MIC against Salmonella typhimurium (Salmonella enterica) and against Pseudomonas aeruginosa was 128 µg/mL (≈ 304 µM) throughout. The outcome (with Staphylococcus aureus [4]; in assay [5]; with Bacillus subtilis [6]) was inactive.
Consider `C=C(C)[C@@H]1Cc2c(cc(O)c3c2O[C@H]2COc4cc(OC)c(OC)cc4[C@H]2C3=O)O1`, for which the MIC in the assay with Salmonella typhimurium (Salmonella enterica) and in the assay with Pseudomonas aeruginosa was 128 µg/mL (≈ 312 µM) each time. Further, the outcome (in the assay on Staphylococcus aureus [4]; in assay [5]; in the assay on Bacillus subtilis [6]) was inactive.
`COc1cc(OC)c(-c2coc3cc4c(c(O)c3c2=O)C=CC(C)(C)O4)cc1OC`: the MIC in the assay with Salmonella typhimurium (Salmonella enterica) and against Pseudomonas aeruginosa was 128 µg/mL (≈ 312 µM) each time. Further, the outcome (with Staphylococcus aureus [4]; in assay [5]; with Bacillus subtilis [6]) was inactive.
